From the RNAGym collection of RNA variant scans (doi:10.1126/science.aae0568) come the findings set out here.

Fewer inactive variants are shown than the library holds.

B1: tRNA (parent)
chain: GUUCCGUUGGCGUAAUGGUAACGCGUCUCCCUCCUAAGGAGAAGACUGCGGGUUCGAGUCCCGUACGGAACG

This series covers variants of B1. Briefly: yeast fitness relative to wild type (ratio to wild type); higher = fitter; tRNA-Arg(CCU), competitive growth, 37 C, YPD. Summed up:
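Variants of the tRNA-Arg(CCU) gene, chemically synthesised with a 3% per-site mutation rate at 69 sites, were placed at the native genomic locus in Saccharomyces cerevisiae. The pooled strains were competed in YPD at 37°C for 24 hours in six parallel replicates. Gene amplicons from the start population and from each end population were read by 100-nucleotide paired-end sequencing. Darwinian fitness relative to wild type came from changes in genotype frequencies; genotypes needed ≥ 100 starting reads, and estimates < 0.5 were set to 0.5.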
Regarding GUUCCGUUGGCCUGAUGGUAACGCAUCUCCCUCCUAAGGACAAGACUGCGGGUUCGAGUCUCGUACGGAGCG, the yeast fitness was ≤ 0.5.

Consider GUUCCGUUGGCCUAAUGGUUACGCGUCUCCCUCCUGAGGAGAAGAAUGCGGGUACGAGUCCCGUACCGAACG, for which the yeast fitness was ≤ 0.5.

Turning to GUUCCGUUGGCCUAAUGGUAACGCGUCUCCCUCCUAAGGAGUAGAUUGCGGGUUGGAGUCCCGUACGGAACG, the yeast fitness was ≤ 0.5.

For the variant GUUCCGUUGGCCUAAUGGUUACGCAUCUCCCUCCUAAGGAGAAGACUGCGGGUUCGAGUCCCGUACGGAACG, the yeast fitness is ≤ 0.5.

With GUUCCGUUGGCCUAAUGGUAACGCGUCUCCCUCCUAAGGAGAAGACUGCGGGUUCGAGUCCCGUACGGUACG, the yeast fitness worked out at 0.935.

In the case of GUUCCGUUGGCCUAAUGGUAACGCGUCUCCCUCCUAAGGAGAAGACUGCGGGUUCGAGUCCCGUACGGGACG, the yeast fitness amounted to 0.82.

Take GUUCCGUUGGCCUAAUGGUAGCGCGUCUCCCUCCUAAGGAGAAGACUGCGGGUUCGACUCCCGUACGGAACG: the yeast fitness amounted to 0.892.

Consider GUUCCGUUGGCCUAAUGGUAUCGCGUCUCCCUCCUAAGGAGUAGACUGCGGGUUCGAGUCCCGUACGGAACG, for which the yeast fitness came out at 0.611.

On to GUUCCGUUGGCCUAAUGGUAACGCGUCUCCCUCCUAAGGAGAAGGCUGCGGGUUCGAGUCCCGUACGGAACG, for which the yeast fitness came out at 0.684.

With GUUCCGUUGGCCUAAUGGUAACGCGUCUCCCUCCUAAGGAGAAGUCUGCGGGUUCGAGUCCCGUACGGAACG, the yeast fitness came to 0.978.

Consider GUUCCGUUGGCCUAAUGGUAACGCGUCUCCCUCCUAGGGAGAAGACUGCGGGUACGAGUCCCGUCCGGAACG, for which the yeast fitness is ≤ 0.5.

GUUCCGUUGGCCUAAUGGUAACGCGUCUCCCUCCUAAGGCGAAGAUUGAGGGUUCGAGUCCCGAACGGAACG: the yeast fitness is ≤ 0.5.

Regarding GUUCCGUUGGCCUAAUGGUUACGCGUCUCCCUCCUGAGGAGAAGAAUGCGGGUACGAGUCCCGUACGGAUCG, the yeast fitness is ≤ 0.5.

Consider GUUCCGUUGGCCUAAUGGUAACGCGUCUCCCUCCUAAGGAGAAGGCUGCGGGUUCGAGUCCCGUGCGGAACG, for which the yeast fitness worked out at 0.548.

GUUCCGUUGGCCUACUGGUUACGCGUCUCCCUCCUAACGAGAAGACUGCCGGUUCGAGUCCCGUACGGAACG: the yeast fitness was ≤ 0.5.

Consider GUUCCGUUGGCCUAAUGGUUACGCGUCUCCCUCCUAAGGAGAAGUCUGCAAGUUCGAGUCCCGUACGGAACG, for which the yeast fitness is ≤ 0.5.

Consider GUUCCGUUGGCCUAUUGGUAACGCGUCUCCCUCCUAAGGAGAAGACUGUGGGUUCGAGUCCCGUACGGAACG, for which the yeast fitness was ≤ 0.5.

On to GUUCCGUUGGCCUGAUGAUAACGCGUCUCCCUGCUAAGGAGAAGACUGCGGGUUCGAGUCCCGUACGGAACG, for which the yeast fitness was ≤ 0.5.

For the variant GUUCCGUUGGCCUACUGGAAACGCGUCUCCCUCUUAAGGAGAAGACUGGGGGUUCGAGUCCCGUACGGUACG, the yeast fitness was ≤ 0.5.

On to GUUCCGUUGGCCUGAUGGUAACGCGUCUCCCUGCUAAGGAGAACACUGCGGGUUCGAGUCCCGUACGGAACG, for which the yeast fitness is ≤ 0.5.

In the case of GUUCCGUUGGCCUAAUGGUCACGCGUCUCUGUCCUAAGGAGAAGACUGCGGGUUCGAGUCCCGUACGGAACG, the yeast fitness is ≤ 0.5.

Regarding GUUCCGUUGGCCUAAUGGUAACGCGUCUCCCUCCUAAGGAGAAGACUGCGGGUUCGGGUCCCGUACGGAACG, the yeast fitness was determined as 0.974.

With GUUCCGUUGGCCUAAUGGUAACGCGUCUCCCUCCUAAGGAGAAGACUGCGGGUUCGUGUCCCGUACGGAACG, the yeast fitness was 0.663.

Regarding GUUCCGUUGGCCUAAUGGUAACGCGUCUCCCUCCUAAGGGGAAGACUGCCGGUUCGAGUCCUGUACGGAACG, the yeast fitness came out at 0.756.

With GUUCCGUUGGCCUAGUGGUAACGCGUCUCCCUCCUAAGGAGAACACUGCGGGUUCGUGUCCCGUACGGAACG, the yeast fitness stood at 0.69.

As to GUUCCGUUGGCCUACUGGAAACGCGUCUCCCUCUUAAGGAGAAGACUGAGGGUUCGAGUCCCGUACAGAACG, the yeast fitness is 0.547.

Take GUUCCGUUGGCCUAAUGGUAAGGCGUCUCCCUCCUAAGGAGAAGACUGCGGGUUCGAGUCCCGUACGGAACG: the yeast fitness was 1.03.

Turning to GUUCCGUUGGCCUACUGGUUACGCGUCUCCCUCCUAAGGAGAAGACUGCGGGAUCGAGGCCCGUACGGAACG, the yeast fitness is ≤ 0.5.

In the case of GUUCCGUUGGCCUGCUGGUAACGCGUCUCCCUCCUAAGGAACAGACUGCCGGUUCGAGUCCCGUACGGAGCG, the yeast fitness was ≤ 0.5.

With GUUCCGUUGGCCUAAUGGUACCGCGUCUCCCUCCUAAGGAGAAGACUGCGGGUUCGAGUCCCGUACGGAACG, the yeast fitness turned out to be 0.638.

For GUUCCGUUGGCCUGCUGGUAACGCGUCUCCCUCCUAAGGAGAAGACUGCGGCUUCGAGUCCCGUACGGAACG, the yeast fitness is ≤ 0.5.

As to GUUCCGUUGGCCUAAUGGUCACGCGUCUCCCUCCUGAGGAGAAGACUGCGGGUUCGAGUCCCGUACGGAACG, the yeast fitness came to 0.581.

For GUUCCGUUGGCCUAAUGGUAACGCGUCUCCCUCCUAAGGGGAAGACUGCGGGUUCGAGUCCCGUACGGAGCG, the yeast fitness is 0.567.

Regarding GUUCCGUUGGCCUAAUGGUAACGCGUCUCCCUCCUAAGGAGGAGACUGCGGGUGCGAGUCCCGUACGGAACG, the yeast fitness is ≤ 0.5.

As for GUUCCGUUGGCCUAAUGGUAACGCGUCUCCCUCCUAAGGAGAAGGCCGCGGGUUCGAGUCCCGUACGGAACG, the yeast fitness was determined as 0.502.

Take GUUCCGUUGGCCUAGUGGUAACGCGUCUCCCUCAUAAGGAGAAGACUGCGGGUUCGAGUCCCCUACGGACCG: the yeast fitness turned out to be 0.641.

Regarding GUUCCGUUGGCCUAAUGGUAACGCGUCUCCCUCCUAAGGAGAUGACUGCGGGUCCGAGUCCCGUACGGAACG, the yeast fitness is ≤ 0.5.

With GUUCCGUUGGCCUUAUGGUAACGCGUCUCCCUCCUAAGGAGAAGACUGCGGGUUCGAGUCGCGCACGGAACG, the yeast fitness is ≤ 0.5.
